Here are results for 7 compounds from ChEMBL document CHEMBL3352499, “One pot three components microwave assisted and conventional synthesis of new 3-(4-chloro-2-hydroxyphenyl)-2-(substituted) thiazolidin-4-one as antimicrobial agents” (Bioorg Med Chem Lett, 2014).

Experiment [1] has as its system Candida albicans. Nature of the experiment: Antimicrobial activity against Candida albicans NCIM-3471 after 20 hrs by two fold serial macrodilution technique. Format: functional. Conditions: NCIM-3471, 20 h.
Experiment [2] has as its system Candida albicans. The experiment can be described thus: Fungicidal activity against Candida albicans NCIM-3471 after 48 to 72 hrs by two fold serial macrodilution technique. Format: functional. The gist of the method: (§1)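 Serial subcultivation followed 72 h of exposure to compounds dissolved in saline containing 5% DMSO. MBC/MFC was the lowest concentration with no visible growth, taken as 99.5% killing of the original inoculum. Runs were in triplicate, with the mean reading used.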

Experiment [3] relates to Aspergillus flavus. The experiment can be described thus: Antimicrobial activity against Aspergillus flavus NCIM-539 after 20 hrs by two fold serial macrodilution technique. The conditions noted are these: NCIM-539, 20 h. It is filed as functional.
The test system of experiment [4] is Aspergillus flavus. The experiment can be described thus: Fungicidal activity against Aspergillus flavus NCIM-539 after 48 to 72 hrs by two fold serial macrodilution technique. It is filed as functional. Put shortly:
as §1

The test system of experiment [5] is Aspergillus niger. Nature of the experiment: Antimicrobial activity against Aspergillus niger NCIM-1196 after 20 hrs by two fold serial macrodilution technique. Format: functional. Conditions: NCIM-1196, 20 h.
Experiment [6] relates to Aspergillus niger. Nature of the experiment: Fungicidal activity against Aspergillus niger NCIM-1196 after 48 to 72 hrs by two fold serial macrodilution technique. It is filed as functional. The gist of the method:
as §1

The test system of experiment [7] is Cryptococcus neoformans. The experiment can be described thus: Antimicrobial activity against Cryptococcus neoformans NCIM-3378 after 20 hrs by two fold serial macrodilution technique. Format: functional. Conditions: NCIM-3378, 20 h.
Experiment [8] concerns Cryptococcus neoformans. Nature of the experiment: Fungicidal activity against Cryptococcus neoformans NCIM-3378 after 48 to 72 hrs by two fold serial macrodilution technique. Format: functional. The gist of the method: as §1
The subject of experiment [9] is Bacillus subtilis. The experiment can be described thus: Antimicrobial activity against Bacillus subtilis NCIM-2063 after 20 hrs by two fold serial macrodilution technique. Format: functional. The conditions noted are these: NCIM-2063, 20 h. Put shortly:
(§2)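 Serial macrodilution in 96-well microtiter plates. Compounds were dissolved in saline (0.8% NaCl) containing 5% DMSO, and strains were incubated with a range of concentrations for 20 h at 37 °C on a rotary shaker (160 rpm). MIC was the lowest concentration without growth. Runs were in triplicate, with the mean taken. The negative control was 5% DMSO.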

For experiment [10], the system named is Bacillus subtilis. The experiment can be described thus: Bactericidal activity against Bacillus subtilis NCIM-2063 after 72 hrs by two fold serial macrodilution technique. Format: functional. Conditions: NCIM-2063, 72 h. Put shortly:
as §1

The test system of experiment [11] is Staphylococcus aureus. Nature of the experiment: Antimicrobial activity against Staphylococcus aureus NCIM-2901 after 20 hrs by two fold serial macrodilution technique. It is filed as functional. Conditions: NCIM-2901, 20 h. The gist of the method:
as §2

The subject of experiment [12] is Staphylococcus aureus. Nature of the experiment: Bactericidal activity against Staphylococcus aureus NCIM-2901 after 72 hrs by two fold serial macrodilution technique. It is filed as functional. The conditions noted are these: NCIM-2901, 72 h. The gist of the method: as §1
Experiment [13] has as its system Escherichia coli. Nature of the experiment: Antimicrobial activity against Escherichia coli NCIM-2256 after 20 hrs by two fold serial macrodilution technique. It is filed as functional. The conditions noted are these: NCIM-2256, 20 h. The gist of the method:
as §2

Experiment [14] relates to Escherichia coli. Nature of the experiment: Bactericidal activity against Escherichia coli NCIM-2256 after 72 hrs by two fold serial macrodilution technique. Format: functional. Conditions: NCIM-2256, 72 h. The gist of the method:
as §1

The test system of experiment [15] is Salmonella typhimurium. The experiment can be described thus: Antimicrobial activity against […] after 20 hrs by two fold serial macrodilution technique. Format: functional, Salmonella enterica subsp. enterica serovar Typhimurium. The conditions noted are these: Salmonella enterica. The gist of the method:
as §2

In experiment [16] the test system is Salmonella typhimurium. Nature of the experiment: Bactericidal activity against […] after 72 hrs by two fold serial macrodilution technique. Conditions: Salmonella enterica. Format: functional, Salmonella enterica subsp. enterica serovar Typhimurium. Put shortly:
as §1

The subject of another experiment is HeLa. Nature of the experiment: Cytotoxicity against human HeLa cells by SRB method. Format: cell-based. Put shortly:
(§3)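 SRB colorimetric growth assay. IC50, in µM, was the concentration inhibiting cell growth by 50% relative to untreated control cells. Runs were in triplicate in three independent experiments, with means reported. The positive control was doxorubicin.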

A further experiment deals with MCF7. Nature of the experiment: Cytotoxicity against human MCF7 cells by SRB method. It is filed as cell-based. Put shortly: as §3
A general note: Sulforhodamine B stains cellular protein and so reports cell mass.

≈ marks a conversion by molar mass, not a printed value.

As to `Clc1ccc(COC(Cn2ccnc2)c2ccc(Cl)cc2Cl)c(Cl)c1` (stereo not drawn) [MICONAZOLE], the minimum inhibitory concentration (MIC) against Candida albicans [1], with Aspergillus flavus [3], against Aspergillus niger [5] and against Cryptococcus neoformans [7] was 3.25 µg/mL (≈ 7.81 µM) throughout. In addition, the minimum fungicidal concentration (MFC) against Candida albicans [2], with Aspergillus flavus [4], against Aspergillus niger [6] and against Cryptococcus neoformans [8] was 12.5 µg/mL (≈ 30 µM) each time.

Turning to `N#Cc1ccc(C2SCC(=O)N2c2ccc(Cl)cc2O)cc1` (stereo not drawn), the minimal inhibitory concentration (MIC) (in general, the lowest concentration found to suppress growth) was 100 µg/mL (≈ 302 µM) with Bacillus subtilis [9]; 35 µg/mL (≈ 106 µM) with Staphylococcus aureus [11]; 90 µg/mL (≈ 272 µM) against Escherichia coli [13]; 55 µg/mL (≈ 166 µM) against Salmonella typhimurium [15]; 90 µg/mL (≈ 272 µM) against Candida albicans [1]; 60 µg/mL (≈ 181 µM) in the experiment on Aspergillus flavus [3]. The MIC against Aspergillus niger [5] is 100 µg/mL (≈ 302 µM); in the experiment on Cryptococcus neoformans [7], 85 µg/mL (≈ 257 µM). For the same compound, the minimal bactericidal concentration (MBC) (as a rule, the smallest concentration meeting the test's criterion for killing) against Bacillus subtilis [10] was determined as 140 µg/mL (≈ 423 µM); against Staphylococcus aureus [12], 145 µg/mL (≈ 438 µM); against Escherichia coli [14] it was 120 µg/mL (≈ 363 µM); against Salmonella typhimurium [16], 115 µg/mL (≈ 348 µM). Besides, the MFC (usually the lowest tested concentration that kills the fungus rather than only halting it) against Candida albicans [2] came to 140 µg/mL (≈ 423 µM); in the experiment with Aspergillus flavus [4] it was 115 µg/mL (≈ 348 µM); in the experiment with Aspergillus niger [6], 145 µg/mL (≈ 438 µM). Also, the figures for the IC50 in the experiment with HeLa and in the experiment on MCF7 were 83.2 µM and 81.2 µM, respectively.

Take `COc1ccc(C2SCC(=O)N2c2ccc(Cl)cc2O)c(OC)c1` (stereo not drawn): the minimal inhibitory concentration (MIC) in the experiment with Bacillus subtilis [9] came out at 30 µg/mL (≈ 82 µM); in the experiment on Staphylococcus aureus [11], 15 µg/mL (≈ 41 µM); in the experiment on Escherichia coli [13], 30 µg/mL (≈ 82 µM); against Salmonella typhimurium [15], 35 µg/mL (≈ 95.7 µM); against Candida albicans [1], 3 µg/mL (≈ 8.2 µM); with Aspergillus flavus [3] it was 10 µg/mL (≈ 27.3 µM). The minimal inhibitory concentration (MIC) against Aspergillus niger [5] came out at 65 µg/mL (≈ 178 µM); against Cryptococcus neoformans [7], 70 µg/mL (≈ 191 µM). Also, the MBC in the experiment with Bacillus subtilis [10] amounted to 45 µg/mL (≈ 123 µM); against Staphylococcus aureus [12], 25 µg/mL (≈ 68.3 µM); in the experiment on Escherichia coli [14] it was 50 µg/mL (≈ 137 µM); with Salmonella typhimurium [16] it was 45 µg/mL (≈ 123 µM). Besides, the minimum fungicidal concentration (MFC) is 17.5 µg/mL (≈ 47.8 µM) against Candida albicans [2], 15 µg/mL (≈ 41 µM) against Aspergillus flavus [4], 120 µg/mL (≈ 328 µM) in the experiment on Aspergillus niger [6] and 120 µg/mL (≈ 328 µM) in the experiment on Cryptococcus neoformans [8]. In addition, the IC50 – broadly, the concentration that inhibits the measured activity by half – in the experiment with HeLa was 68.2 µM; in the experiment on MCF7, 68.5 µM.

`OC(Cn1cncn1)(Cn1cncn1)c1ccc(F)cc1F` [FLUCONAZOLE]: the minimum inhibitory concentration (MIC) in the experiment with Candida albicans [1] turned out to be 10 µg/mL (≈ 32.7 µM); in the experiment with Aspergillus flavus [3], 6.25 µg/mL (≈ 20.4 µM); in the experiment with Aspergillus niger [5] it was 6.25 µg/mL (≈ 20.4 µM); in the experiment on Cryptococcus neoformans [7] it was 6.25 µg/mL (≈ 20.4 µM). The MFC in the experiment with Candida albicans [2] was 22.5 µg/mL (≈ 73.5 µM); with Aspergillus flavus [4], 16.5 µg/mL (≈ 53.9 µM); against Aspergillus niger [6], 16.5 µg/mL (≈ 53.9 µM); in the experiment on Cryptococcus neoformans [8], 16.5 µg/mL (≈ 53.9 µM).

Take `O=C(O)c1cn(C2CC2)c2cc(N3CCNCC3)c(F)cc2c1=O` [CIPROFLOXACIN]: the minimal inhibitory concentration (MIC) against Bacillus subtilis [9] was 6.25 µg/mL (≈ 18.9 µM); with Escherichia coli [13] it was 7.5 µg/mL (≈ 22.6 µM); against Salmonella typhimurium [15], 7.5 µg/mL (≈ 22.6 µM). Also, the minimal bactericidal concentration (MBC) in the experiment with Bacillus subtilis [10] came to 13 µg/mL (≈ 39.2 µM); in the experiment on Staphylococcus aureus [12], 13 µg/mL (≈ 39.2 µM); against Escherichia coli [14] it was 8 µg/mL (≈ 24.1 µM); in the experiment with Salmonella typhimurium [16], 8 µg/mL (≈ 24.1 µM).

Regarding `O=C1CSC(c2ccc(O)cc2)N1c1ccc(Cl)cc1O` (stereo not drawn), the minimal inhibitory concentration (MIC) in the experiment with Bacillus subtilis [9] stood at 15 µg/mL (≈ 46.6 µM); with Staphylococcus aureus [11], 6 µg/mL (≈ 18.6 µM); against Escherichia coli [13], 20 µg/mL (≈ 62.2 µM); in the experiment on Salmonella typhimurium [15], 25 µg/mL (≈ 77.7 µM); against Candida albicans [1] it was 25 µg/mL (≈ 77.7 µM); with Aspergillus flavus [3], 20 µg/mL (≈ 62.2 µM). The MIC came to 55 µg/mL (≈ 171 µM) against Aspergillus niger [5] and 60 µg/mL (≈ 186 µM) in the experiment with Cryptococcus neoformans [7]. Besides, the MBC came to 25 µg/mL (≈ 77.7 µM) with Bacillus subtilis [10], 20 µg/mL (≈ 62.2 µM) against Staphylococcus aureus [12], 35 µg/mL (≈ 109 µM) against Escherichia coli [14] and 45 µg/mL (≈ 140 µM) against Salmonella typhimurium [16]. Also, the MFC in the experiment with Candida albicans [2] amounted to 40 µg/mL (≈ 124 µM); in the experiment on Aspergillus flavus [4] it was 35 µg/mL (≈ 109 µM); in the experiment with Aspergillus niger [6], 115 µg/mL (≈ 357 µM). The IC50 was found to be 63.8 µM in the experiment on HeLa and 59.4 µM in the experiment on MCF7.

As to `CC1(C)S[C@@H]2[C@H](NC(=O)[C@H](N)c3ccccc3)C(=O)N2[C@H]1C(=O)O` [AMPICILLIN], the minimal inhibitory concentration (MIC) against Bacillus subtilis [9], against Staphylococcus aureus [11], with Escherichia coli [13] and against Salmonella typhimurium [15] was 12.5 µg/mL (≈ 35.8 µM) each time. Also, the MBC in the experiment with Bacillus subtilis [10], against Staphylococcus aureus [12], against Escherichia coli [14] and with Salmonella typhimurium [16] was 17.5 µg/mL (≈ 50.1 µM) throughout.
